Source: ChEMBL document CHEMBL1129637, “Conformationally defined 6-s-trans-retinoic acid analogs. 3. Structure-activity relationships for nuclear receptor binding, transcriptional activity, and cancer chemopreventive activity” (J Med Chem, 1996)
“And” between values parts separate entries of the source, which are not always exact repeats. Identical values can stand only once.

What was measured:
Mus musculus [1] = species on record: Mus musculus; assay: Antitumor activity in Mouse Skin Papilloma model; assay type: functional
Method in brief: (§1)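 Carcinogen-induced papillomas on mouse dorsal skin, with test retinoid applied 1 h before TPA. Percent papilloma reduction = (1 − mean tumors in retinoid-treated animals / mean tumors in controls) × 100. ED50 came from probit analysis of a dose-response curve. Estimated standard error is 20% of the mean.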

[2] = target: Cellular retinoic acid-binding protein 1 (Gallus gallus) (UniProt P40220); assay: Inhibition of chick skin Cytoplasmic retinoic acid binding protein at 100-fold excess ligand
[3] = target: T1, Retinoic acid receptor RXR-alpha (Mus musculus, UniProt P28700); assay: Inhibition of [3H]-(9Z)-RA binding to mouse Retinoic acid receptor RXR alpha
T1 sequence (P28700 whole entry): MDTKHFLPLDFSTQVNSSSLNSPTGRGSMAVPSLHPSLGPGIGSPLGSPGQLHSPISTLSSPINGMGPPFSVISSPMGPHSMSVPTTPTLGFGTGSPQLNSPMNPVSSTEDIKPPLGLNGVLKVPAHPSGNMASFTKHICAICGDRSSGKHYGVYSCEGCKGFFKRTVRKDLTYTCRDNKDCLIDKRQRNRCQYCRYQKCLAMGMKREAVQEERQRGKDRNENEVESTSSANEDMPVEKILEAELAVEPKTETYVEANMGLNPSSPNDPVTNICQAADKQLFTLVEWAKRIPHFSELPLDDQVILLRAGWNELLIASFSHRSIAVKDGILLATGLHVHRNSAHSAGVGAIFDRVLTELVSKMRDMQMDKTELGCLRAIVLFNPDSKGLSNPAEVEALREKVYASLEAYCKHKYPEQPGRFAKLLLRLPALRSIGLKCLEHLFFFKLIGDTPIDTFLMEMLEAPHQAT

Mus musculus [4] = species on record: Mus musculus; assay: Percentage papilloma reduction (81) at 45.9 nmol dose 1 hr prior to TPA; assay type: functional; method in brief: as §1
[5] = target: T2, Retinoic acid receptor alpha (Mus musculus) (UniProt P11416); assay: Percent inhibition of [3H]ATRA binding to mouse Retinoic acid receptor RAR alpha; set-up: concentration or dose not given beside the values; settings: concentration not given here
T2 sequence (whole entry): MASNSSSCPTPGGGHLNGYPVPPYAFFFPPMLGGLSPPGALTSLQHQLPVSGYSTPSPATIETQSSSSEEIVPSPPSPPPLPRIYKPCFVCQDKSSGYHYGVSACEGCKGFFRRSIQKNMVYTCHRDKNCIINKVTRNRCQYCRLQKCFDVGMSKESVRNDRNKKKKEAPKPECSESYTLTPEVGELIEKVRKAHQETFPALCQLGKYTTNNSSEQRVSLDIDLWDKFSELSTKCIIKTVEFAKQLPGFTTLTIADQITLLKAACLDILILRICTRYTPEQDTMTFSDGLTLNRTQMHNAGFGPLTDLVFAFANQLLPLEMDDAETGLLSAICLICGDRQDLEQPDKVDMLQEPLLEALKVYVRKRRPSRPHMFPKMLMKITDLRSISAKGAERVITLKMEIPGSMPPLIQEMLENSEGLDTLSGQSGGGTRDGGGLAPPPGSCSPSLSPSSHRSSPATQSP
Method in brief: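 RARα was exposed to 1000 nM test retinoid plus 5 nM [3H]-(all-E)-RA. Displacement was compared with a positive control of 1000 nM unlabeled (all-E)-RA and with a no-retinoid control.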

[6] = target: T3, Retinoic acid receptor alpha (Mus musculus, UniProt P11416); assay: Inhibition of [3H]ATRA binding to mouse Retinoic acid receptor RAR alpha
T3 sequence (P11416 whole entry): T2 sequence (whole entry)
Method in brief: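 Radioligand competition assay for RARα, measuring inhibition of [3H]-(all-E)-RA binding by unlabeled retinoid over a dose series to derive IC50.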

[7] = target: Cellular retinoic acid-binding protein 1 (Mus musculus, UniProt P62965); assay: Inhibition of [3H]ATRA binding to murine Cytoplasmic retinoic acid binding protein (CRABP) type 1
[8] = target: T4, Retinoic acid receptor RXR-alpha (Homo sapiens, UniProt P19793); assay: Inhibition of binding to human Retinoic acid receptor RXR DEF domain
T4 sequence (P19793 whole entry): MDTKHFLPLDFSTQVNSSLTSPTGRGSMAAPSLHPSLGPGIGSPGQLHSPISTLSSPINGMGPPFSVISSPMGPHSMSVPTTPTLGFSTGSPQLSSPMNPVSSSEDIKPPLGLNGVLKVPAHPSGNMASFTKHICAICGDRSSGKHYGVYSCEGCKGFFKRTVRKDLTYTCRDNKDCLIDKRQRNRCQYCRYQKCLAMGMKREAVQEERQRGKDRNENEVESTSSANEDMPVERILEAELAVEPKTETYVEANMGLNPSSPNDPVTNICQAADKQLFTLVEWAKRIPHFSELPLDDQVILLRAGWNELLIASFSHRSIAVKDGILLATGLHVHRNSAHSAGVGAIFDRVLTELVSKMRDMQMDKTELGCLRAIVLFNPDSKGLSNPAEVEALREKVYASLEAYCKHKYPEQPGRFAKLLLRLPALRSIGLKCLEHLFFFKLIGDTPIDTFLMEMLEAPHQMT

[9] = target: T5, Cellular retinoic acid-binding protein 2 (Mus musculus, UniProt P22935); assay: Inhibition of [3H]ATRA binding to murine Cytoplasmic retinoic acid binding protein (CRABP) type 2
T5 sequence (P22935 whole entry): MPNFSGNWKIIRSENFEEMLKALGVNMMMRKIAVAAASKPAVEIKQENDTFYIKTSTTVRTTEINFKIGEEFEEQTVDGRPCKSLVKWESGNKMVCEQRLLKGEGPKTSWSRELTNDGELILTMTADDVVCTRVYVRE

[10] = target: Cellular retinoic acid-binding protein 1 (Gallus gallus, UniProt P40220); assay: Inhibition of [3H]ATRA binding to chick skin Cytoplasmic retinoic acid binding protein
Mus musculus [11] = species on record: Mus musculus; assay: Antitumor activity in Mouse Skin Papilloma model * Value determined by Dawson et al; assay type: functional
[12] = Inhibition of [3H]ATRA binding to Cytoplasmic retinoic acid binding protein (CRABP) type 1

Cellular retinoic acid-binding protein 1 (Mus musculus, UniProt P62965), sequence (P62965 whole entry, the tested form may be a part): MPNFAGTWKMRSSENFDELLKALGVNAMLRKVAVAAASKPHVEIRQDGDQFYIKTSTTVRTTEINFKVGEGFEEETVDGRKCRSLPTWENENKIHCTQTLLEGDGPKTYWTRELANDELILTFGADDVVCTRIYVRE
Cellular retinoic acid-binding protein 1 (Gallus gallus, UniProt P40220), sequence (P40220 whole entry): as the sequence (P62965 whole entry, the tested form may be a part) above, with V68I, G71S, P86A, H95Y, T97K, L101I counted along it
Cellular retinoic acid-binding protein 1 (Gallus gallus), sequence (P40220 whole entry): as the sequence (P62965 whole entry, the tested form may be a part) above, with V68I, G71S, P86A, H95Y, T97K, L101I counted along it

| inhibition [2] [%] | IC50 [3] [nM] | inhibition [5] [%] | IC50 [6] [nM] | Kd [7] [nM] | Kd [8] [nM] | Kd [9] | IC50 [10] [nM] | IC50 [12] [nM] | SMILES | ED50 (Mus musculus [1]) | Reduction (Mus musculus [4]) [%] | ED50 (Mus musculus [11]) [nmol] |
| --- | --- | --- | --- | --- | --- | --- | --- | --- | --- | --- | --- | --- |
| 90 | > 2000 | 90 | 55 | 1.2 | > 200 | 13 nM | 1300 | – | CC1=C(C)/C(=C/C(C)=C/C=C/C(C)=C/C(=O)O)CCC1 | 490 nM | 32 | – |
| – | – | – | – | – | – | – | – | – | CC(=CC(=O)O)/C=C/C=C(C)/C=C/C1=C(C)CCCC1(C)C [ISOTRETINOIN] | – | – | 64 |
| 45 | > 2000 | 45 | > 2000 | – | > 200 | 3 nM and 10 nM | – | > 10000 | C\C(C=C1C=CCCC1)=C/C=C/C(C)=C/C(=O)O | – | – | – |
| 100 | > 2000 | 98 | – | – | – | – | – | – | CCC1=C(C(C)C)/C(=C/C(C)=C/C=C/C(C)=C/C(=O)O)CCC1 | 2.5 nM | 99 | – |
| 100 | > 2000 | 100 | 8 | 1 | > 200 | – | – | – | CC1=C(C(C)C)/C(=C/C(C)=C/C=C/C(C)=C/C(=O)O)CCC1 | 5 nM | 95 | – |
| 100 | – | 100 | – | – | – | – | – | – | CC1=C(/C=C/C(C)=C/C=C/C(C)=C/C(=O)O)C(C)(C)CCC1 [TRETINOIN] | 3 nM | 95 | – |
| 43 | 620 | 37 | > 1000 | > 200 | 33 | – | – | – | CC1=C(C(C)C)/C(=C/C(C)=C\C=C\C(C)=C\C(=O)O)CCC1 | > 100 nM | 30 | – |
| 10 | > 2000 | 10 | > 2000 | > 200 | 120 | > 200 nM | > 10000 | – | CC1=C(C)/C(=C/C(C)=C\C=C\C(C)=C\C(=O)O)CCC1 | – | 50 | – |
| 25 | – | 95 | – | – | – | – | – | – | CC1=C(/C=C/C(C)=C\C=C\C(C)=C\C(=O)O)C(C)(C)CCC1 [ALITRETINOIN] | 2.1 nM | 95 | – |
| 50 | > 2000 | 55 | 600 | 3 | > 200 | 13 nM | > 10000 | – | CC(=C\C=C\C(C)=C\C(=O)O)/C=C1/C=CCCC1 | > 1000 nM | 22 | – |
| 15 | 1000 | 42 | – | > 200 | 16 | > 200 nM | > 10000 | – | CCC1=C(C(C)C)/C(=C/C(C)=C\C=C\C(C)=C\C(=O)O)CCC1 | > 100 nM | 43 | – |
| – | – | – | – | – | – | – | – | – | CCC1=C(C(C)C)/C(=C/C(C)=C/C=C/C(C)=CC(=O)O)CCC1 | 4.7 nmol | 81 | – |
